Drawing on ChEMBL document CHEMBL4627359, “Design, synthesis and biological evaluation of spiropyrazolopyridone derivatives as potent dengue virus inhibitors” (Bioorg Med Chem Lett, 2020), this text covers EC50 and CC50 for 18 compounds.

For series [1], the system named is dengue virus type 2. The series is described as follows: Antiviral activity against DENV2 infected in human Huh7 cells. Format: functional, organism-based. The following applies: Huh-7. An outline of the steps:
(§1)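 Huh7 cells stably carrying a DENV replicon (serotype 1, 2, 3 or 4) with Renilla luciferase and neomycin-resistance genes. Seeded at 10k/well, incubated overnight at 37 °C in 5% CO₂, then given 2-fold serial compound dilutions in duplicate. After 48 h, luciferase was read with EnduRen live-cell substrate. EC50 came from four-parameter logistic fits of dose-response curves.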

The test system of series [2] is Huh-7. The series is described as follows: Cytotoxicity against human HuH7 cells infected with DENV2 assessed as reduction in cell viability. Type of series: cell-based. An outline of the steps: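 Cytotoxicity was read in Huh7 cells stably carrying the DENV-2 Renilla luciferase replicon. Cells were seeded at 10k/well, incubated overnight at 37 °C in 5% CO₂, then given 2-fold serial compound dilutions in duplicate for 48 h. After the live-cell luciferase read, CellTiter-Glo was added to the same wells to measure viability.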

Series [3] has as its system dengue virus type 1. The series is described as follows: Antiviral activity against DENV1 infected in human Huh7 cells. Format: functional, organism-based. To be noted: Huh-7. An outline of the steps: as §1
Series [4] concerns dengue virus type 3. The series is described as follows: Antiviral activity against DENV3 infected in human Huh7 cells. Format: functional, organism-based. To be noted: Huh-7. An outline of the steps: as §1
Series [5] relates to dengue virus type 4. The series is described as follows: Antiviral activity against DENV4 infected in human Huh7 cells. Format: functional, organism-based. The following applies: Huh-7. An outline of the steps:
as §1

pEC50: −log10 of the molar value.

What is called pEC50 is −log10 of the EC50, conventionally taken in molar units. The CC50 is the concentration giving 50% cytotoxicity.

The compound `O=C1CC2(C(=O)Nc3ccc(Cl)cc32)c2cn(Cc3ccc(Cl)c(Cl)c3)nc2N1` (stereo not drawn) showed a pEC50 in series [1] of 5.96. The cytotoxic concentration (CC50) in series [2] was more than 10000 nM.
As to `O=C1CC2(C(=O)Nc3ccc(Cl)cc32)c2cnn(Cc3ccc(Cl)c(F)c3)c2N1` (stereo not drawn), the negative logarithm of the EC50 (pEC50) was 5.74 in series [3], 7.30 in series [1], 7.72 in series [4] and less than 5.30 in series [5]. In addition, in series [2], the CC50 was more than 10000 nM.
For `Cc1nn(Cc2ccc(Cl)cc2)c2c1C1(CC(=O)N2)C(=O)Nc2ccc(Cl)cc21` (stereo not drawn) the same measures were 5.60, 5.74, 7.60, less than 5.30 and more than 10000 nM.
In the same order, the values of `O=C1CC2(C(=O)Nc3ccc(Cl)cc32)c2cnn(Cc3ccc(Cl)cc3)c2N1` (stereo not drawn) are 5.62, 6.96, 8.22, less than 5.00 and more than 10000 nM.
Compound `O=C1CC2(C(=O)Nc3ccc(Cl)cc32)c2cn(Cc3ccc(Cl)cc3)nc2N1` (stereo not drawn) had a pEC50 in series [1] of 5.36. Besides, in series [2], the cytotoxic concentration (CC50) was more than 10000 nM.
In series [1], `CS(=O)(=O)c1ccc(Cn2ncc3c2NC(=O)CC32C(=O)Nc3ccc(Cl)cc32)cc1` (stereo not drawn) showed a pEC50 of less than 5.30.
For the compound `COC(=O)c1ccc(Cn2ncc3c2NC(=O)CC32C(=O)Nc3ccc(Cl)cc32)cc1` (stereo not drawn), the pEC50 in series [1] was less than 5.30.
`O=C1CC2(C(=O)Nc3ccc(Cl)cc32)c2cnn(Cc3ccc(Cl)c(Cl)c3)c2N1` (stereo not drawn): the pEC50 in series [3] is 5.74; in series [1] it was 7.21; in series [4] it was less than 5.30; in series [5], less than 5.30. Besides, the CC50 in series [2] is more than 10000 nM.
On to `O=C1CC2(C(=O)Nc3ccc(Cl)cc32)c2cnn(Cc3ccc(C(F)(F)F)cc3C(F)(F)F)c2N1` (stereo not drawn), for which the pEC50 was 5.80 in series [3], 7.42 in series [1], 7.77 in series [4] and less than 5.30 in series [5]. In addition, the CC50 in series [2] was more than 10000 nM.
Take `O=C1CC2(C(=O)Nc3ccc(Cl)cc32)c2cnn(Cc3ccc(F)cc3)c2N1` (stereo not drawn): the negative-log EC50 (pEC50) in series [1] is 5.38.
On to `CC(=O)C1C(=O)Nc2c(cnn2Cc2ccc(Cl)cc2)C12C(=O)Nc1ccc(Cl)cc12` (stereo not drawn), for which the negative-log EC50 (pEC50) in series [1] is less than 5.00. Moreover, the CC50 in series [2] was more than 20000 nM.
Consider `O=C1CC2(C(=O)Nc3ccc(Cl)cc32)c2cnn(Cc3ccc(Cl)cc3F)c2N1` (stereo not drawn), for which the pEC50 in series [3] is 5.64; in series [1], 6.85; in series [4], 6.41; in series [5] it was less than 5.30. Further, the CC50 in series [2] is more than 10000 nM.
Turning to `O=C1CC2(C(=O)Nc3ccc(Cl)cc32)c2c(C3CC3)nn(Cc3ccc(Cl)cc3)c2N1` (stereo not drawn), in series [1], the negative logarithm of the EC50 (pEC50) is 5.72. The CC50 in series [2] is more than 10000 nM.
For `NC(=O)C1C(=O)Nc2c(cnn2Cc2ccc(Cl)cc2)C12C(=O)Nc1ccc(Cl)cc12` (stereo not drawn) the same measures were 5.49 and 50000 nM.
The compound `N#Cc1cn(Cc2ccc(Cl)cc2)c2c1C1(CC(=O)N2)C(=O)Nc2ccc(Cl)cc21` (stereo not drawn) had a pEC50 in series [1] of less than 5.30.
The same measure, in the same setting: the same measure for `O=C1CC2(C(=O)Nc3ccc(Cl)cc32)c2cnn(Cc3ccc(C(=O)O)cc3)c2N1` (stereo not drawn): less than 5.30.
For the compound `N#CC1C(=O)Nc2c(cnn2Cc2ccc(Cl)cc2)C12C(=O)Nc1ccc(Cl)cc12` (stereo not drawn), the pEC50 in series [1] is 5.07. Further, the CC50 in series [2] was found to be 50000 nM.
Regarding `N#Cc1ccc(Cn2ncc3c2NC(=O)CC32C(=O)Nc3ccc(Cl)cc32)cc1` (stereo not drawn), the pEC50 in series [1] was less than 5.30.
